Source: ChEMBL document CHEMBL1124344, “5-Piperazinylalkyl-2(3H)-oxazolones with neuroleptic activity” (J Med Chem, 1989)

What was measured:
Format in all cases: functional
Mus musculus [1] = assay: Anticonvulsant activity against pentylenetetrazole-induced convulsions, after 1 hour of peroral administration in mouse at a dose of 20 mg/kg; details: route oral
Outline: (§1)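 Compounds were dosed as bases suspended in arabic gum at 10 mL/kg orally, after an overnight fast, with vehicle controls. Protection meant no bilateral forepaw clonic seizures or head twitches (tryptamine), or no tonic hind-limb extension (the other two). ED50 is the dose protecting 50%, by probit analysis.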

Mus musculus [2] = assay: Inhibitory activity against tremorine-induced tremors, after 1 hour of peroral administration in mouse at dose 20 mg/kg; details: route oral
Outline: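 Male mice fasted overnight, dosed orally with arabic gum suspension (10 mL/kg) 1 or 5 h before test, vehicle controls included. Tremorine 20 mg/kg ip given 1 h after compounds; central (tremor) and peripheral (salivation) parasympathetic signs recorded. ED50 = dose protecting 50% of animals, by probit analysis.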

Mus musculus [3] = assay: Anticonvulsant activity against pentylenetetrazole-induced convulsions, after 1 hour of peroral administration in mouse at a dose of 9.4 mg/kg; details: route oral; outline: as §1
Mus musculus [4] = assay: Anticonvulsant activity against electroshock-induced convulsions, after 1 hour of peroral administration in mouse at dose of 100 mg/kg; details: route oral; outline: as §1
Mus musculus [5] = assay: Activity of inclined screen in mouse, after 5 hour of peroral administration in mouse at dose of 100 mg/kg; details: route oral
Outline: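 Male mice dosed orally (arabic gum suspension, 10 mL/kg, fasted overnight) 1 or 5 h before testing. Placed for 1 h on a wire screen bent at 60° to the horizontal. Ataxic or miorelaxed mice slide off. ED50 is the dose at which 50% of mice fall, by probit analysis. Ten animals per dose, with vehicle controls.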

Mus musculus [6] = assay: Contractile activity in skeletal muscles, after 1 hour of peroral administration in mouse at dose of 0 mg/kg; details: Muscle tissue, route oral
Outline: (§2)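 Male mice were placed for 1 h on a 60° inclined wire screen just after dosing and 4 h later. In a second test, trained mice hung by the forepaws from a horizontal 1.8 mm wire 15 cm up; normal mice touch it with a hind paw within 2 s and stay ≥1 min. ED50 is the dose making 50% fall. Dosing was oral in gum arabic suspension at 10 mL/kg after an overnight fast.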

Mus musculus [7] = assay: Anticonvulsant activity against pentylenetetrazole-induced convulsions, after 5 hour of peroral administration in mouse at dose of 100 mg/kg; details: route oral; outline: as §1
Mus musculus [8] = assay: Inhibition of spontaneous locomotor activity, after 5 hour of peroral administration in mouse; details: po
Outline: (§3)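 Mice in groups of five were dosed orally with gum arabic suspensions at 10 mL/kg after an overnight fast, with a vehicle control group. Locomotion was counted for 10 min in a photocell activity cage, in at least two groups per dose. ED50, by probit analysis, is the dose giving 50% inhibition against controls.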

Mus musculus [9] = assay: Effect on skeletal muscle tone, after 5 hour of peroral administration in mouse at a dose of 200 mg/kg; details: Muscle tissue, route oral; outline: as §2
Mus musculus [10] = assay: Potentiation against pentobarbital-induced sleeping, after 5 hour of peroral administration in mouse at a dose of 100 mg/kg; details: route oral
Outline: (§4)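 Female mice fasted overnight, dosed orally 1 or 5 h beforehand as arabic gum suspension, 10 mL/kg, with vehicle controls. Subhypnotic pentobarbital 10 mg/kg iv; 3 min later placed on back, effect scored as complete loss of righting reflex for at least 15 s. ED50 = dose producing this in 50% of mice, probit analysis.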

Mus musculus [11] = assay: Anticonvulsant activity against electroshock-induced convulsions, after 1 hour of peroral administration in mouse at a dose of 100 mg/kg; details: route oral; outline: as §1
Rattus norvegicus [12] = assay: Antagonistic activity against apomorphine-induced stereotypy, after 1 hour of peroral administration in rats at a dose of 100 mg/kg; details: route oral
Outline: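 Male rats fasted overnight and given oral doses in arabic gum suspension (10 mL/kg) 1 h, or 1 and 5 h, before challenge. Apomorphine 3 mg/kg iv, with stereotypy observed 20 min later. ED50 is the dose inhibiting stereotypy in 50% of rats, per Janssen's method. Parenthetical entries give the maximal dose and percent activity.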

Mus musculus [13] = assay: Anticonvulsant activity against tryptamine-induced convulsions, after 5 hour of peroral administration in mouse at a dose of 40 mg/kg; details: route oral; outline: as §1
Mus musculus [14] = assay: Potentiation against pentobarbital-induced sleeping, after 1 hour of peroral administration in mouse at a dose of 100 mg/kg; details: route oral; outline: as §4
Rattus norvegicus [15] = assay: Inhibitory activity against norepinephrine-induced lethality, after 5 hour of peroral administration in rat at a dose of 40 mg/kg; details: route oral
Outline: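 Rats (80–90 g) dosed orally (arabic gum, 10 mL/kg) 1 or 5 h before norepinephrine 0.5 mg/kg iv, which kills unprotected rats within 30 min. ED50 is the dose protecting 50% of rats from lethality, by probit analysis.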

Mus musculus [16] = assay: Inhibition of spontaneous motor activity after 1 hour of peroral administration in mouse; details: po; outline: as §3
Mus musculus [17] = assay: Anticonvulsant activity against electroshock-induced convulsions, after 5 hour of peroral administration in mouse at a dose of 40 mg/kg; details: route oral; outline: as §1
Rattus norvegicus [18] = species on record: Rattus norvegicus; assay: Body weight gain, after 2 hour of period of conditioned feeding in rats,
Outline: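 Female rats (250–280 g) were kept singly on a 22-h food deprivation schedule, with pellets 10–12 a.m. and water always available. After 30–40 days of training they were dosed 1 h before the 2-h feeding and weighed before and after it. Weight gain was expressed as a percentage of the two preceding control days. ED50 is the dose giving 50% reduction.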

Mus musculus [19] = assay: Effect on skeletal muscle tone, after 5 hour of peroral administration in mouse at a dose of 100 mg/kg; details: Muscle tissue, route oral; outline: as §2
Mus musculus [20] = assay: Inhibition of spontaneous motor activity after 5 hour of peroral administration in mouse; details: po; outline: as §3
Mus musculus [21] = assay: Anticonvulsant activity against pentylenetetrazole-induced convulsions, after 5 hour of peroral administration in mouse at a dose of 40 mg/kg; details: route oral
Outline: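 Male mice dosed orally (arabic gum, 10 mL/kg) 1 or 5 h before challenge with tryptamine 100 mg/kg iv, pentylenetetrazol 110 mg/kg ip, or maximal electroshock. Protection means no bilateral forepaw clonic seizures and head twitches (tryptamine) or no tonic hind-limb extension (others). ED50 protects 50% of mice.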

Compound: O=C(CCCN1CCC(O)(c2ccc(Cl)cc2)CC1)c1ccc(F)cc1 [HALOPERIDOL]
- inhibition in vivo at 20 mg/kg (Mus musculus [1]): 0%
- inhibition in vivo at 20 mg/kg (Mus musculus [2]): 0%
- inhibition in vivo at 9.4 mg/kg (Mus musculus [3]): 0%

Compound: COc1ccccc1N1CCN(CCc2oc(=O)[nH]c2-c2ccc(F)cc2)CC1 [ZOLOPERONE]
- inhibition in vivo at 100 mg/kg (Mus musculus [4]): 0%
- inhibition in vivo at 100 mg/kg (Mus musculus [5]): 0%
- ED50 (Mus musculus [6]): 179 mg/kg
- inhibition in vivo at 100 mg/kg (Mus musculus [7]): 0%

Compound: CN(C)CCCN1c2ccccc2Sc2ccc(Cl)cc21 [CHLORPROMAZINE]
- ED50 (Mus musculus [8]): 4.8 mg/kg

Compound: O=c1[nH]c(-c2ccc(F)cc2)c(CCN2CCN(c3cc(Cl)cc(Cl)c3)CC2)o1 [LODIPERONE]
- inhibition in vivo at 200 mg/kg (Mus musculus [9]): 0%
- inhibition in vivo at 100 mg/kg (Mus musculus [10]): 0%
- inhibition in vivo at 100 mg/kg (Mus musculus [11]): 0%
- inhibition in vivo at 100 mg/kg (Rattus norvegicus [12]): 0%
- inhibition in vivo at 40 mg/kg (Mus musculus [13]): 0%
- inhibition in vivo at 100 mg/kg (Mus musculus [14]): 30%
- inhibition in vivo at 40 mg/kg (Rattus norvegicus [15]): 10%

Compound: COc1ccccc1N1CCN(CCCC(=O)c2ccc(F)cc2)CC1 [FLUANISONE]
- ED50 (Mus musculus [16]): 7.7 mg/kg
- inhibition in vivo at 40 mg/kg (Mus musculus [17]): 0%
- ED50 (Rattus norvegicus [18]): 6 mg/kg
- inhibition in vivo at 100 mg/kg (Mus musculus [19]): 0%
- ED50 (Mus musculus [20]): 15.7 mg/kg
- inhibition in vivo at 40 mg/kg (Mus musculus [21]): 0%
